# Published values gathered from unrelated publications.
# Compare with care: the assays were run in different laboratories.
# SLC6A3: Sodium-dependent dopamine transporter (SLC6A3, Homo sapiens, UniProt Q01959)
# HDAC5: Histone deacetylase 5 (HDAC5, Homo sapiens, UniProt Q9UQL6)
# DRD3: D(3) dopamine receptor (DRD3, Homo sapiens, UniProt P35462)
Compound,target,assay,setting,IC50
NC(=O)c1nnn(Cc2cc(Cl)c(C(=O)c3ccc(Cl)cc3)c(Cl)c2)c1N,SLC6A3,"transporter uptake, inhibitor",,0.069 µM
COc1c(Cl)cccc1Nc1c(-c2ccncc2OC[C@@H]2COCCO2)[nH]c2c1C(=O)NCC2,"Discoidin domain-containing receptor 2 (DDR2, Homo sapiens, UniProt Q16832)","ligand displacement, TR-FRET",,0.053 µM
O=C(NO)c1ccc(Cn2cnc3c(Nc4cccc([N+](=O)[O-])c4)ncnc32)cc1,HDAC5,"enzyme activity, inhibitor",,1.14 µM
CNc1nc(C#Cc2ccc(Cl)s2)nc2c1ncn2[C@H]1[C@H](O)[C@H](O)[C@]2(C(=O)OC)C[C@H]12,SLC6A3,"transporter uptake, inhibitor, radiometric",,0.38 µM
CCc1ccc(NS(=O)(=O)c2c(C)[nH]c(C)c2C(=O)N2CCC(F)(F)C2)cc1Cl,DRD3,"G protein activation, antagonist, BRET",,1.6 µM
Nc1cnccc1Nc1ccc(Cl)c(Cl)c1,"DNA repair nuclease/redox regulator APEX1 (APEX1, Homo sapiens, UniProt P27695)","enzyme activity, inhibitor",,> 100 µM
Cc1[nH]c(C)c(S(=O)(=O)Nc2ccc(Cl)c(C(F)(F)F)c2)c1C(=O)N1CCC(F)(F)C1,DRD3,"G protein activation, antagonist, BRET",,15 µM
CCCN(CCC)S(=O)(=O)c1ccc(C(=O)O)cc1,"Taste receptor type 2 member 16 (TAS2R16, Homo sapiens, UniProt Q9NYV7, N96T)","inositol phosphate, antagonist, TR-FRET",,2180 µM
CN1CCN(c2nc(-c3cc4cc(Br)ccc4oc3=O)cs2)CC1,"Carbonic anhydrase 12 (CA12, Homo sapiens, UniProt O43570)","enzyme activity, inhibitor, absorbance",,2.82 µM
O=C(Nc1ccc2[nH]c(=O)oc2c1)C(=O)N1CCC(Cc2ccc(F)cc2)CC1,"Glutamate NMDA receptor; GRIN1/GRIN2B (GRIN1/GRIN2B, Homo sapiens, UniProt Q05586+Q13224)","ion current, two-electrode voltage clamp",oocytes,0.029 µM
COc1ccc(N(Cc2csc(-c3ccccc3)n2)C(=O)CCCCCC(=O)NO)cc1,HDAC5,"enzyme activity, inhibitor",,> 10 µM
CN(C)C(=O)c1cc2cnc(Nc3ccc(-c4ccc5c(=O)cc(N6CCOCC6)oc5c4)cc3)nc2n1C1CCCC1,"DNA-dependent protein kinase catalytic subunit (PRKDC, Homo sapiens, UniProt P78527)","enzyme activity, inhibitor",,0.192 µM
CSc1ccc(NS(=O)(=O)c2c(C)[nH]c(C)c2C(=O)N2CCC(F)(F)C2)cc1Cl,DRD3,"G protein activation, antagonist, BRET",,6 µM
COc1ccc(N(Cc2csc(-c3ccc(Br)cc3)n2)C(=O)CCCCCC(=O)NO)cc1,HDAC5,"enzyme activity, inhibitor",,> 10 µM
Cc1[nH]c(C)c(S(=O)(=O)Nc2ccc(C(F)(F)F)c3ncccc23)c1C(=O)N1CCC(F)(F)C1,DRD3,"G protein activation, antagonist, BRET",,15 µM
O[C@@H]1[C@H](O)[C@@H]2C[C@@H]2[C@H]1n1cnc2c(NCCC3CC3)ncnc21,SLC6A3,"transporter uptake, inhibitor, radiometric",,9.3 µM
